From paper PMC3776988 (British Journal of Cancer, 2013)
Starred links: 1 amine or outer side, 2 acyl side, 3 side chain; linkers in the order of their positions; H or OH if unused. Positions of bridges follow the written chain, without caps; N, C: chain ends. Non-standard residues stand in square brackets, D forms with d. Residues, ends and D or L forms follow the SMILES beside them. *: point of attachment. X1 = CC[C@H](C)[C@@H](N[*:1])[C@@H](O)CC(=O)O[C@H](C(=O)[C@H](C)C(=O)[*:2])C(C)C; NMeY = CN[C@@H](Cc1ccc(O)cc1)C(=O)O; dNMeL = CN[C@H](CC(C)C)C(=O)O; Pyruvoyl = CC(=O)C(=O)*

Experiments:
[1] = tested on: patients with metastatic/advanced melanoma; settings: cited from earlier work
[2] = tested on: patients with advanced malignant melanoma; experiment: Phase II stage toxicity; type: in vivo, human; settings: single-agent plitidepsin 3.2 mg m^−2
In short: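 Previously untreated adults with advanced melanoma (ECOG PS ⩽2) were randomised without stratification to plitidepsin 3.2 mg m−2 as a 1-h i.v. infusion on days 1, 8 and 15 q4wk. Day-1 dosing could be delayed up to 2 weeks, and day-8/15 doses were skipped if retreatment criteria were unmet. Up to two dose reductions were allowed. Patients receiving ⩾1 infusion were evaluable; AEs were graded by NCI-CTCAE v.3.0.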

[3] = tested on: patients; settings: plitidepsin 1-h weekly schedule; ref Izquierdo et al, 2008; cited from earlier work

CN(C)/N=N/c1[nH]cnc1C(N)=O [DTIC, Dacarbazine]
Responses to single-agent DTIC, % of patients ([1]; generally short lived, ref Falkson et al, 1998, Chapman et al, 1999, Chiarion Sileni et al, 2001, Avril et al, 2004, Bedikian et al, 2006, Schadendorf et al, 2006, Patel et al, 2011): 6–15% | Response rates reported for single-agent DTIC ([1]; reported range): 5–15%

CC[C@H](C)[C@H]1NC(=O)[C@@H](NC(=O)[C@@H](CC(C)C)N(C)C(=O)[C@@H]2CCCN2C(=O)C(C)=O)[C@@H](C)OC(=O)[C@H](Cc2ccc(OC)cc2)N(C)C(=O)[C@@H]2CCCN2C(=O)[C@H](CC(C)C)NC(=O)[C@@H](C)C(=O)[C@H](C(C)C)OC(=O)C[C@@H]1O [Plitidepsin, plitidepsin] (Pyruvoyl-P[dNMeL]T[X1]LP[NMeY](Me); ester 3-C)
Febrile neutropenia [2]: no cases | Grade 3 ALT increases, % of patients [2]: 10% | Omissions because of treatment-related transaminase increases [2]: 25% | Patients who skipped at least one plitidepsin infusion [2]: 47% | Single-agent RD [3]: 3.2 mg m^−2
